Measurements published in ChEMBL document CHEMBL4325893, “Synthesis and antibacterial profiles of targeted triclosan derivatives” (2019).
In brackets after ≈: the same amount, converted by molar mass.

Assays:
[1] = system: Aeromonas hydrophila; assay: Antibacterial activity against Aeromonas hydrophila OCC 778 after 18 hrs; format: functional; details: OCC 778, 18 h
In short: (§1)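 Broth microdilution in Nutrient Broth No. 2; stocks in ethanol diluted to 0.01–128 µg/ml (triclosan) or 0.25–256 µg/ml (glycosides). Overnight 37 °C NB2 cultures diluted 1 in 10^4 in saline and added to the dilutions. Incubation at 37 °C with agitation, OD read every 15 min; MIC is the lowest concentration preventing any OD rise after 18 h.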

[2] = system: Citrobacter freundii; assay: Antibacterial activity against Citrobacter freundii OCC 851 after 18 hrs; format: functional; details: OCC 851, 18 h; in short: as §1
[3] = system: Cronobacter sakazakii; assay: Antibacterial activity against Cronobacter sakazakii 29544 after 18 hrs; format: functional; details: Cronobacter sakazakii, 29544, 18 h; in short: as §1
[4] = system: Klebsiella aerogenes; assay: Antibacterial activity against Enterobacter aerogenes ATCC 13048 after 18 hrs; format: functional; details: ATCC 13048, 18 h; in short: as §1
[5] = Antibacterial activity against Enterobacter cloacae ATCC 13047 after 18 hrs; format: functional, Enterobacter cloacae subsp. cloacae; details: ATCC 13047, 18 h; in short: as §1
[6] = system: Escherichia coli; assay: Antibacterial activity against Escherichia coli ATCC 8739 after 18 hrs; format: functional; details: ATCC 8739, 18 h; in short: as §1
[7] = system: Escherichia coli; assay: Antibacterial activity against Escherichia coli ATCC 10536 after 18 hrs; format: functional; details: ATCC 10536, 18 h; in short: as §1
[8] = system: Escherichia coli; assay: Antibacterial activity against Escherichia coli ATCC 11775 after 18 hrs; format: functional; in short: as §1
[9] = system: Escherichia coli; assay: Antibacterial activity against Escherichia coli ATCC 25922 after 18 hrs; format: functional; details: ATCC 25922, 18 h; in short: as §1
[10] = system: Escherichia coli; assay: Antibacterial activity against Escherichia coli ATCC 35218 after 18 hrs; format: functional; details: ATCC 35218, 18 h; in short: as §1
[11] = system: Escherichia coli; assay: Antibacterial activity against Escherichia coli 700728 after 18 hrs; format: functional; details: Escherichia coli, 700728, 18 h; in short: as §1
[12] = system: Escherichia coli; assay: Antibacterial activity against Escherichia coli NCTC 13216 after 18 hrs; format: functional; details: NCTC 13216, 18 h; in short: as §1
[13] = system: Escherichia coli; assay: Antibacterial activity against Escherichia coli OCC 122 after 18 hrs; format: functional; details: OCC 122, 18 h; in short: as §1
[14] = system: Escherichia hermannii; assay: Antibacterial activity against Escherichia hermannii 33650 after 18 hrs; format: functional; details: Atlantibacter hermannii, 33650, 18 h; in short: as §1
[15] = system: Hafnia alvei; assay: Antibacterial activity against Hafnia alvei 13337 after 18 hrs; format: functional; details: Hafnia alvei, 13337, 18 h; in short: as §1
[16] = system: Klebsiella aerogenes; assay: Antibacterial activity against Klebsiella aerogenes NCTC 8167 after 18 hrs; format: functional; details: NCTC 8167, 18 h; in short: as §1
[17] = system: Klebsiella pneumoniae; assay: Antibacterial activity against Klebsiella pneumoniae ATCC 10031 after 18 hrs; format: functional; details: ATCC 10031, 18 h; in short: as §1
[18] = system: Proteus mirabilis; assay: Antibacterial activity against Proteus mirabilis ATCC 12453 after 18 hrs; format: functional; details: ATCC 12453, 18 h; in short: as §1
[19] = system: Proteus vulgaris; assay: Antibacterial activity against Proteus vulgaris OCC 195 after 18 hrs; format: functional; details: OCC 195, 18 h; in short: as §1
[20] = system: Pseudomonas aeruginosa; assay: Antibacterial activity against Pseudomonas aeruginosa ATCC 27853 after 18 hrs; format: functional; details: ATCC 27853, 18 h; in short: as §1
[21] = system: Klebsiella pneumoniae; assay: Antibacterial activity against Klebsiella pneumoniae ATCC 13883 after 18 hrs; format: functional; details: ATCC 13883, 18 h; in short: as §1
[22] = system: Citrobacter freundii; assay: Antibacterial activity against Citrobacter freundii 8090 after 18 hrs; format: functional; details: Citrobacter freundii, 8090, 18 h; in short: as §1
[23] = system: Serratia marcescens; assay: Antibacterial activity against Serratia marcescens OCC 217 after 18 hrs; format: functional; details: OCC 217, 18 h; in short: as §1
[24] = system: Bacillus cereus; assay: Antibacterial activity against Bacillus cereus ATCC 14579 after 18 hrs; format: functional; details: ATCC 14579, 18 h; in short: as §1
[25] = system: Bacillus subtilis; assay: Antibacterial activity against Bacillus subtilis NCTC 10073 after 18 hrs; format: functional; details: NCTC 10073, 18 h; in short: as §1
[26] = system: Enterococcus faecalis; assay: Antibacterial activity against Enterococcus faecalis ATCC 29212 after 18 hrs; format: functional; details: ATCC 29212, 18 h; in short: as §1
[27] = system: Enterococcus faecalis; assay: Antibacterial activity against Enterococcus faecalis ATCC 33186 after 18 hrs; format: functional; details: ATCC 33186, 18 h; in short: as §1
[28] = system: Enterococcus faecium; assay: Antibacterial activity against Enterococcus faecium ATCC 19434 after 18 hrs; format: functional; details: ATCC 19434, 18 h; in short: as §1

- MIC [1]: > 256 µg/mL
- MIC [2]: 64 µg/mL (≈ 152 µM)
- MIC [3]: 128 µg/mL (≈ 304 µM)
- MIC [4]: 128 µg/mL (≈ 304 µM)
- MIC [5]: 16 µg/mL (≈ 37.9 µM)
- MIC [6]: 8 to 32 µg/mL (≈ 19 to 75.9 µM)
- MIC [7]: 8 to 32 µg/mL (≈ 19 to 75.9 µM)
- MIC [8]: 8 to 32 µg/mL (≈ 19 to 75.9 µM)
- MIC [9]: 8 to 32 µg/mL (≈ 19 to 75.9 µM)
- MIC [10]: 8 to 32 µg/mL (≈ 19 to 75.9 µM)
- MIC [11]: 8 to 32 µg/mL (≈ 19 to 75.9 µM)
- MIC [12]: 8 to 32 µg/mL (≈ 19 to 75.9 µM)
- MIC [13]: 8 to 32 µg/mL (≈ 19 to 75.9 µM)
- MIC [14]: 32 µg/mL (≈ 75.9 µM)
- MIC [15]: 4 µg/mL (≈ 9.49 µM)
- MIC [16]: 32 µg/mL (≈ 75.9 µM)
- MIC [17]: 4 µg/mL (≈ 9.49 µM)
- MIC [18]: 32 µg/mL (≈ 75.9 µM)
- MIC [19]: 128 µg/mL (≈ 304 µM)
- MIC [20]: > 256 µg/mL
- MIC [21]: 4 µg/mL (≈ 9.49 µM)
- MIC [22]: 64 µg/mL (≈ 152 µM)
- MIC [23]: > 256 µg/mL
- MIC [24]: 128 µg/mL (≈ 304 µM)
- MIC [25]: 128 µg/mL (≈ 304 µM)
- MIC [26]: 256 µg/mL (≈ 607 µM)
- MIC [27]: 256 µg/mL (≈ 607 µM)
- MIC [28]: 256 µg/mL (≈ 607 µM)
Compound: O[C@@H]1[C@H](Oc2cc(Cl)ccc2Oc2ccc(Cl)cc2Cl)OC[C@@H](O)[C@H]1O
